The values that follow come from paper PMC3775715 (Chemistry & biology, 2012).

Structures are written as SMILES.

For one test, the system named is A549 cells. Put plainly: Metabolomics of steady-state metabolite levels in A549 cells. It is filed as cell-based, human. To be noted: 24 hr, 0.5 uM for 9.
The target of another test is recombinant PKM2 (Homo sapiens, UniProt P14618). Kind of test: Biochemical activity assay against recombinant PKM2. To be noted: for reactivation of PKM2 inhibited by phenylalanine: PKM2 preincubated with phenylalanine for 30 min. In a few lines: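 Recombinant PKM2 was preincubated with phenylalanine for 30 min. Test compound or FBP was then added for 30 min, after which pyruvate kinase activity was measured.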
Sequence of recombinant PKM2 (P14618 whole entry): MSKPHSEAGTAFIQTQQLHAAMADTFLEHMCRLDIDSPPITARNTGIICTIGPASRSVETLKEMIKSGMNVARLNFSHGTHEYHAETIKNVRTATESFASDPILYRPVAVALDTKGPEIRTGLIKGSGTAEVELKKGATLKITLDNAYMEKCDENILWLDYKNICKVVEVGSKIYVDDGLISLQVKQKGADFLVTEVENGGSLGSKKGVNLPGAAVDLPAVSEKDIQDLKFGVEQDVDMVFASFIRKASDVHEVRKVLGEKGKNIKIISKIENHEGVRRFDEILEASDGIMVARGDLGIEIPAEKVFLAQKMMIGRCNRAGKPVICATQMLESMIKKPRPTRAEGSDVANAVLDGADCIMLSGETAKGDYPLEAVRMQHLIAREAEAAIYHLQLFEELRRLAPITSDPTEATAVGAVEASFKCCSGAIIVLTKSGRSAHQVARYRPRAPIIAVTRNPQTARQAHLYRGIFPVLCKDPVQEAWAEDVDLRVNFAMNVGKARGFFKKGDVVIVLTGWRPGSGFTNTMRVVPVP

`CCCCS(=N)(=O)CC[C@H](N)C(=O)O` (stereo partly shown) [BSO, buthionine sulfoxime]: the “changes in steady-state metabolite levels” value in the test on A549 cells is recorded as “induced robust changes in steady-state metabolite pools”.
As for `O=C(COP(=O)(O)O)[C@@H](O)[C@H](O)[C@H](O)COP(=O)(O)O` [FBP, fructose 1,6-bisphosphate], on recombinant PKM2, the “reactivation of PKM2 inhibited by phenylalanine” value was “partially reactivate PKM2 to the low basal level of activity”.
As to `N[C@@H](CO)C(=O)O` [Serine, serine], on recombinant PKM2 (PKM2 inhibited with phenylalanine), the “change in potency for PKM2 inhibited with phenylalanine” value was “eight times loss in potency”. For the same compound, the “reactivation of PKM2 inhibited by phenylalanine” value at recombinant PKM2 is reported as “partially restore the activity of PKM2”.
